ChEMBL document CHEMBL1212756, “Klebsiella pneumoniae AcrAB efflux pump contributes to antimicrobial resistance and virulence” (2010)
≈ marks a conversion by molar mass, not a printed value. Calls of active or inactive are those of the source. The calls are words filed in the database; no cut-off is given here.

What was measured:
[1] = test system: Klebsiella pneumoniae; test: Antimicrobial activity against rifampin resistant Klebsiella pneumoniae 52deltaacrR containing isogenic acrR knockout assessed as growth inhibition by Etest method; type: functional
In short: (§1)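 MICs were read from Etest strips following the manufacturer's instructions. The parent strain is a spontaneous rifampin-resistant mutant of clinical isolate 52145 (serotype O1:K2), grown in LB at 37°C. The acrB and acrR knockouts were made from it by insertion-duplication via homologous recombination with plasmid pFS100.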

[2] = test system: Klebsiella pneumoniae; test: Antimicrobial activity against rifampin resistant Klebsiella pneumoniae 52145R assessed as growth inhibition by Etest method; type: functional; in short: as §1
[3] = test system: Klebsiella pneumoniae; test: Antimicrobial activity against rifampin resistant Klebsiella pneumoniae 52deltaacrB containing isogenic acrB knockout assessed as growth inhibition by Etest method; type: functional; in short: as §1
[4] = test system: Klebsiella pneumoniae; test: Antimicrobial activity against rifampin resistant Klebsiella pneumoniae 52145R assessed as growth inhibition at 0.1 ug/ml in presence of 50 uM uncoupler CCCP by Etest method; type: functional, organism-based
In short: (§2)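 Exponential-phase LB cultures (37°C) were harvested and resuspended at ca. 2.1 x 10^5 CFU/ml in 1% tryptone-PBS, pH 7.4. They were exposed to polymyxin B 0.1 µg/ml for 30 min at 37°C, either alone, after de-energizing with 50 µM CCCP, or with 0.4% glucose. Colony counts are given as % of unexposed cells, in duplicate on at least three occasions.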

[5] = test system: Klebsiella pneumoniae; test: Antimicrobial activity against rifampin resistant Klebsiella pneumoniae 52deltaacrB containing isogenic acrB knockout assessed as growth inhibition at 0.1 ug/ml by Etest method; type: functional, organism-based
[6] = test system: Klebsiella pneumoniae; test: Antimicrobial activity against rifampin resistant Klebsiella pneumoniae 52145R assessed as growth inhibition at 0.1 ug/ml in presence of 50 uM uncoupler CCCP and glucose by Etest method; type: functional, organism-based; in short: as §2

| Compound | MIC [1] [µg/mL] | MIC [2] [µg/mL] | MIC [3] [µg/mL] | growth inhibition (GI) [4] | growth inhibition (GI) [5] | growth inhibition (GI) [6] |
| --- | --- | --- | --- | --- | --- | --- |
| CC[C@H]1OC(=O)[C@H](C)[C@@H](O[C@H]2C[C@@](C)(OC)[C@@H](O)[C@H](C)O2)[C@H](C)[C@@H](O[C@@H]2O[C@H](C)C[C@H](N(C)C)[C@H]2O)[C@](C)(O)C[C@@H](C)C(=O)[C@H](C)[C@@H](O)[C@]1(C)O [ERYTHROMYCIN] | 32 (≈ 43.6 µM) | 32 (≈ 43.6 µM) | 8 (≈ 10.9 µM) |  |  |  |
| O=C(O)c1cn(C2CC2)c2cc(N3CCNCC3)c(F)cc2c1=O [CIPROFLOXACIN] |  |  | 0.008 (≈ 0.0241 µM) |  |  |  |
| CO/N=C(\C(=O)N[C@@H]1C(=O)N2C(C(=O)O)=C(COC(C)=O)CS[C@H]12)c1csc(N)n1 [CEFOTAXIME] | 4 (≈ 8.78 µM) | 0.125 (≈ 0.274 µM) | 0.06 (≈ 0.132 µM) |  |  |  |
| POLYMYXIN B |  |  |  | Active | Active | inactive |
| CCn1cc(C(=O)O)c(=O)c2ccc(C)nc21 [NALIDIXIC ACID] | 8 (≈ 34.4 µM) | 4 (≈ 17.2 µM) | 0.5 (≈ 2.15 µM) |  |  |  |
| GENTAMICIN | 0.25 | 0.25 | 0.06 |  |  |  |
| O=C(N[C@H](CO)[C@H](O)c1ccc([N+](=O)[O-])cc1)C(Cl)Cl [CHLORAMPHENICOL] | 4 (≈ 12.4 µM) | 2 (≈ 6.19 µM) | 1 (≈ 3.09 µM) |  |  |  |
| C[C@@H](O)[C@H]1C(=O)N2C(C(=O)O)=C(S[C@@H]3CN[C@H](C(=O)N(C)C)C3)[C@H](C)[C@H]12 [MEROPENEM] | 0.03 (≈ 0.0782 µM) | 0.03 (≈ 0.0782 µM) | 0.03 (≈ 0.0782 µM) |  |  |  |
| CN(C)[C@@H]1C(O)=C(C(N)=O)C(=O)[C@@]2(O)C(O)=C3C(=O)c4c(O)cccc4[C@@](C)(O)[C@H]3C[C@@H]12 [TETRACYCLINE] | 4 (≈ 9 µM) | 2 (≈ 4.5 µM) | 0.25 (≈ 0.563 µM) |  |  |  |
| C[C@@H](O)[C@H]1C(=O)N2C(C(=O)O)=C(S[C@@H]3CN[C@H](C(=O)Nc4cccc(C(=O)O)c4)C3)[C@H](C)[C@H]12 | 0.012 (≈ 0.0252 µM) | 0.012 (≈ 0.0252 µM) | 0.012 (≈ 0.0252 µM) |  |  |  |
| CO[C@@]1(NC(=O)Cc2cccs2)C(=O)N2C(C(=O)O)=C(COC(N)=O)CS[C@@H]21 [CEFOXITIN] | 32 (≈ 74.9 µM) | 8 (≈ 18.7 µM) | 4 (≈ 9.36 µM) |  |  |  |
| NC[C@H]1O[C@H](O[C@H]2[C@H](O)[C@@H](O[C@H]3O[C@H](CO)[C@@H](O)[C@H](N)[C@H]3O)[C@H](N)C[C@@H]2N)[C@H](N)C[C@@H]1O [TOBRAMYCIN] | 0.25 (≈ 0.535 µM) | 0.25 (≈ 0.535 µM) | 0.125 (≈ 0.267 µM) |  |  |  |
| C[C@H]1COc2c(N3CCN(C)CC3)c(F)cc3c(=O)c(C(=O)O)cn1c23.C[C@H]1COc2c(N3CCN(C)CC3)c(F)cc3c(=O)c(C(=O)O)cn1c23.O [LEVOFLOXACIN] | 0.19 | 0.09 | 0.006 |  |  |  |
| C[C@@H](O)[C@H]1C(=O)N2C(C(=O)O)=C(SCCNC=N)C[C@H]12 [IMIPENEM ANHYDROUS] | 0.125 (≈ 0.418 µM) | 0.125 (≈ 0.418 µM) | 0.125 (≈ 0.418 µM) |  |  |  |
